According to ChEMBL document CHEMBL1275590, “Novel arylimidamides for treatment of visceral leishmaniasis” (Antimicrob Agents Chemother, 2010):

How the values were obtained:
Mus musculus [1] = experiment: Renal toxicity in BALB/c mouse assessed as blood urea nitrogen level in serum at 100 mg/kg/day, po administered for five days (Rvb= 29 mg/dl); assay type: organism-based; set-up: route oral; settings: in vivo
Method in brief: (§1)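 Female BALB/c mice (n = 5 per dose), dosed once daily for 5 consecutive days p.o. (20 ml/kg) or i.v. (10 ml/kg) with compound in sterile water, prepared fresh daily under yellow light. Vehicle controls n = 5 per route. Clinical observations, body weights, serum chemistry and hematology on day 6 before necropsy; histopathology of formalin-fixed tissues. Chemistry analysed by one-way ANOVA with Dunnett's posttest.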

Mus musculus [2] = experiment: Toxicity in BALB/c mouse assessed as occurrence of ruffled fur at 150 mg/kg/day, po administered for five days measured on day 4; assay type: organism-based; set-up: route oral; settings: in vivo; method in brief: as §1
Mus musculus [3] = experiment: AUC (0 to infinity) in Swiss Webster mouse at 66 mg/kg, po by HPLC-MS/MS analysis; assay type: ADME, organism-based, Plasma; set-up: time infinity, dose 66 mg/kg, route oral; settings: in vivo
Method in brief: (§2)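 Male Swiss Webster mice, n = 3 per time point. For i.v., the compound was dissolved in sterile water, diluted 1:1 with 2× saline, and given as a tail-vein bolus over ~10–20 s. For p.o., it was given by gavage in sterile water. Dose volume was 5 ml/kg. Terminal plasma was taken from 5 min to 72 h and measured by HPLC-MS/MS (calibration 2.5–10,000 nM). Parameters came from noncompartmental analysis.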

[4] = Half life in Swiss Webster mouse at 16.5 mg/kg, po by HPLC-MS/MS analysis; assay type: ADME, organism-based; set-up: dose 16.5 mg/kg, route oral; settings: in vivo; method in brief: as §2
Mus musculus [5] = experiment: Toxicity in BALB/c mouse assessed as decrease in liver weight at 150 mg/kg/day, po administered for five days; assay type: organism-based; set-up: route oral; settings: in vivo; method in brief: as §1
[6] = Oral bioavailability in Swiss Webster mouse at 66 mg/kg by HPLC-MS/MS analysis; assay type: ADME, organism-based; settings: in vivo
Method in brief: (§3)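 Male Swiss Webster mice (n = 3 per time point), single dose by oral gavage (sterile water solution) or tail-vein bolus i.v. (water diluted 1:1 with 2× saline, over ~10–20 s); dose volume 5 ml/kg. Terminal blood sampled from 5 min to 72 h postdose; plasma quantified by HPLC-MS/MS (positive-ion SRM). Noncompartmental analysis gave Cmax, Tmax, AUC0-∞, CL, Vss; bioavailability from p.o. versus i.v. exposure.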

Mus musculus [7] = experiment: Toxicity in BALB/c mouse assessed as decrease in body weight at 150 mg/kg/day, po administered for five days; assay type: organism-based; set-up: route oral; settings: in vivo; method in brief: as §1
[8] = Tmax in Swiss Webster mouse at 16.5 mg/kg, po by HPLC-MS/MS analysis; assay type: ADME, organism-based; set-up: dose 16.5 mg/kg, route oral; settings: in vivo; method in brief: as §3
Mus musculus [9] = experiment: Hepatotoxicity in BALB/c mouse assessed as ALT level in serum at 10 mg/kg/day, iv administered for five days (Rvb= 34 U/L); assay type: toxicity, organism-based; set-up: route intravenous; settings: in vivo
Mus musculus [10] = experiment: Toxicity in BALB/c mouse assessed as ataxia at 100 mg/kg/day, ip after second dose; assay type: organism-based; set-up: route intraperitoneal; settings: in vivo
Mus musculus [11] = experiment: Toxicity in BALB/c mouse assessed as tendency to startle at 50 mg/kg/day, ip administered for five days; assay type: organism-based; set-up: route intraperitoneal; settings: in vivo
Method in brief: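 Acute overt toxicity was checked in uninfected female BALB/c mice before the efficacy work. Compounds were given intraperitoneally once daily for 5 days, and mice were watched for clinical signs such as ruffled fur, hypoactivity, tremors, ataxia and startle, and for survival.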

Leishmania donovani [12] = experiment: Antileishmanial activity against Leishmania donovani WR378 infected in golden Syrian hamster assessed as reduction in spleen parasitemia at 100 mg/kg/day, po administered for five days; assay type: functional; settings: 120 h
Method in brief: (§4)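 11-day golden hamster VL model adapted from an 8-day method, using L. donovani WR378 metacyclic promastigotes. Dosing was oral, once daily for 5 days. Animals were euthanized on day 11 post-infection. Liver, spleen and femoral bone marrow (flushed with Schneider's medium) were harvested.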

[13] = Induction of mutagenicity in Salmonella serovar Typhimurium TA 100 assessed as number of revertant colonies at 5 ug by Ames assay; assay type: toxicity, Salmonella enterica subsp. enterica serovar Typhimurium; settings: in vivo
Method in brief: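 Plate incorporation method with TA100, with and without Aroclor 1254-induced rat liver S9 (10% vol/vol). Compound dissolved in sterile water, serially diluted; plates scored for revertant count and background lawn versus controls. Mutagen if mean revertants at least 2-fold over mean solvent control. Positive controls: 2-nitrofluorene and sodium azide without S9, 2-aminoanthracene with S9; water and DMSO vehicles.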

[14] = Cmax in Swiss Webster mouse at 70 mg/kg, po by HPLC-MS/MS analysis; assay type: ADME, organism-based; set-up: dose 70 mg/kg, route oral; settings: in vivo; method in brief: as §2
[15] = Induction of mutagenicity in Salmonella serovar Typhimurium TA 98 assessed as number of revertant colonies at 100 ug by Ames assay; assay type: toxicity, Salmonella enterica subsp. enterica serovar Typhimurium; settings: in vivo
Method in brief: (§5)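 Ames plate incorporation with S. Typhimurium TA98 and TA100, with or without Aroclor 1254-induced rat liver S9 (10% vol/vol). Compound was dissolved in sterile water and serially diluted to 1–500 μg/plate. Positive controls were 2-nitrofluorene and sodium azide without S9, and 2-aminoanthracene with S9; sterile water and DMSO served as vehicles. Revertant colonies and background lawn were scored. A mutagen was defined as a mean revertant count at least 2-fold over solvent control. Single experiment.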

Leishmania donovani [16] = experiment: Antileishmanial activity against Leishmania donovani WR378 infected in golden Syrian hamster assessed as reduction in bone marrow parasitemia at 30 mg/kg/day, po administered for five days; assay type: functional; settings: 120 h; method in brief: as §4
[17] = Induction of mutagenicity in Salmonella serovar Typhimurium TA 98 assessed as number of revertant colonies at 5 ug by Ames assay in presence of Aroclor 1254-induced rat liver S9 metabolic activation system; assay type: toxicity, subcellular, Salmonella enterica subsp. enterica serovar Typhimurium
Method in brief: (§6)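 Plate incorporation test, S. Typhimurium TA98 (and TA100), with or without Aroclor 1254-induced rat liver S9 (10% vol/vol). Compound dissolved in sterile water, serially diluted to 1–1,000 or 1–500 μg/plate. Positive controls: 2-nitrofluorene and sodium azide without S9, 2-aminoanthracene with S9; water and DMSO vehicle controls. Revertant colonies and background lawn scored; mutagen if mean revertants ≥2-fold solvent control. Single experiment.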

[18] = Induction of mutagenicity in Salmonella serovar Typhimurium TA 98 assessed as number of revertant colonies at 1 ug by Ames assay; assay type: toxicity, Salmonella enterica subsp. enterica serovar Typhimurium; settings: in vivo; method in brief: as §5
[19] = Induction of mutagenicity in Salmonella serovar Typhimurium TA 98 assessed as number of revertant colonies at 500 ug by Ames assay in presence of Aroclor 1254-induced rat liver S9 metabolic activation system; assay type: toxicity, subcellular, Salmonella enterica subsp. enterica serovar Typhimurium; method in brief: as §6
Mus musculus [20] = experiment: Hepatotoxicity in BALB/c mouse assessed as AST level in serum at 30 mg/kg/day, iv administered for five days (Rvb= 65 U/L); assay type: toxicity, organism-based; set-up: route intravenous; settings: in vivo
[21] = Induction of mutagenicity in Salmonella serovar Typhimurium TA 100 assessed as number of revertant colonies at 1 ug by Ames assay; assay type: toxicity, Salmonella enterica subsp. enterica serovar Typhimurium; settings: in vivo; method in brief: as §5
[22] = Induction of mutagenicity in Salmonella serovar Typhimurium TA 100 assessed as number of revertant colonies at 100 ug by Ames assay in presence of Aroclor 1254-induced rat liver S9 metabolic activation system; assay type: toxicity, subcellular, Salmonella enterica subsp. enterica serovar Typhimurium; method in brief: as §5
Mus musculus [23] = experiment: Hepatotoxicity in BALB/c mouse assessed as alkaline phosphatase in serum at 150 mg/kg/day, po administered for five days (Rvb= 129 U/L); assay type: toxicity, organism-based; set-up: route oral; settings: in vivo
[24] = Induction of mutagenicity in Salmonella serovar Typhimurium TA 98 assessed as number of revertant colonies at 10 ug by Ames assay in presence of Aroclor 1254-induced rat liver S9 metabolic activation system; assay type: toxicity, subcellular, Salmonella enterica subsp. enterica serovar Typhimurium; method in brief: as §5
Leishmania donovani [25] = experiment: Antileishmanial activity against Leishmania donovani WR378 infected in golden Syrian hamster assessed as reduction in liver parasitemia at 10 mg/kg/day, po administered for five days; assay type: functional; settings: 120 h; method in brief: as §4

CCOc1cc(NC(=N)c2ccccn2)ccc1-c1ccc(-c2ccc(NC(=N)c3ccccn3)cc2OCC)o1
Activity (Mus musculus [1]): 52 mg/dL
Activity (Mus musculus [2]): Toxic
AUC (Mus musculus [3]): 5.6 µM·h
half-life [4]: 24 h
Activity (Mus musculus [5]): Toxic
bioavailability [6]: 9.3%
Activity (Mus musculus [7]): Toxic
Tmax [8]: 2 h
Activity (Mus musculus [9]): 40 U/L
Activity (Mus musculus [10]): Toxic
Activity (Mus musculus [11]): Toxic

CC(C)Oc1cc(NC(=N)c2ccccn2)ccc1-c1ccc(-c2ccc(NC(=N)c3ccccn3)cc2OC(C)C)o1
inhibition in vivo at 100 mg/kg/day (Leishmania donovani [12]): 79%
Activity [13]: 145
Cmax [14]: 1.76 µM
Activity [15]: 34
inhibition in vivo at 30 mg/kg/day (Leishmania donovani [16]): 24%
Activity [17]: 48
Activity [18]: 38
Activity [19]: 47
Activity (Mus musculus [20]): 73 U/L
Activity [21]: 152
Activity [22]: 98
Activity (Mus musculus [23]): 142 U/L
Activity [24]: 38
inhibition in vivo at 10 mg/kg/day (Leishmania donovani [25]): 10%
